From ChEMBL document CHEMBL3259610, “Liver S9 Fraction-Derived Metabolites of Curcumin Analogue UBS109” (ACS Med Chem Lett, 2014)
Active and inactive are the calls of the source. The calls are words filed in the database; no cut-off is given here.

What was measured:
[1] = Elimination half life in mouse; format: ADME, organism-based; settings: in vivo, read-out: beta t1/2 (converted)
[2] = Growth inhibition of human TU212 cells after 48 hrs by neutral red dye uptake assay; format: functional; settings: TU212, 48 h
Procedure, shortened: (§1)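 TU212 (head and neck SCC) and MDA-MB-231 (breast adenocarcinoma) cells were exposed to compounds at 5 and 10 μM with DMSO below 0.1%. Viability was read by neutral red uptake. Error bars are standard error of the mean, and significance was tested by two-tailed t test.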

[3] = system: MDA-MB-231; assay: Growth inhibition of human MDA-MB-231 cells after 48 hrs by neutral red dye-based assay; format: functional; settings: MDA-MB-231, 48 h; procedure, shortened: as §1
[4] = Drug level in Beagle dog whole blood treated with UBS109 at 1 uM after 2 hrs by LC/MS-MS analysis; format: ADME, tissue-based, Canis lupus familiaris
[5] = system: Blood; assay: Drug level in human whole blood treated with UBS109 at 1 uM after 2 hrs by LC/MS-MS analysis; format: ADME, tissue-based
[6] = Drug level in CD1 mouse liver S9 fraction treated with UBS109 at 1 uM using 1% DMSO measured after 60 mins by LC/MS-MS analysis in presence of NADPH; format: ADME, subcellular; settings: s9, 1 h
Procedure, shortened: (§2)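 Compound was incubated in pooled liver S9 fractions (mouse, cynomolgus monkey, human), mostly with NADPH and in 1% DMSO. Human S9 was also run without NADPH, and at 0.2% DMSO. Parent loss and metabolite formation were followed over time by LC–MS/MS, and half-life was derived from parent depletion.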

[7] = system: Liver; assay: Drug level in human liver S9 fraction treated with UBS109 at 1 uM using 1% DMSO measured after 1 hr by LC/MS-MS analysis in absence of NADPH; format: ADME; settings: s9, 1 h; procedure, shortened: as §2
[8] = Drug level in cynomolgus monkey whole blood treated with UBS109 at 1 uM after 2 hrs by LC/MS-MS analysis; format: ADME, tissue-based, Macaca fascicularis
[9] = Drug level in human liver S9 fraction treated with UBS109 at 1 uM using 1% DMSO measured at 60 mins by LC/MS-MS analysis in presence of NADPH; format: ADME, subcellular; settings: s9, 1 h; procedure, shortened: as §2
[10] = Half life in human liver S9 fraction at 2 uM using 0.2% DMSO in presence of NADPH; format: ADME, subcellular; procedure, shortened: as §2
[11] = Half life in human liver S9 fraction at 2 uM in absence of NADPH
[12] = Drug metabolism in human liver S9 fraction assessed as (E)-1-methyl-3,5-bis(2-pyridinylmethylidene)-4-hydroxypiperidine formation at 1 uM using 1% DMSO measured after 1 hr by LC/MS-MS analysis in absence of NADPH; format: ADME; settings: s9, 1 h; procedure, shortened: as §2
[13] = Half life in cynomolgus monkey liver S9 fraction at 1 uM using 1% DMSO; format: ADME, subcellular, Macaca fascicularis; procedure, shortened: as §2
[14] = Drug metabolism in human liver S9 fraction assessed as (E)-1-methyl-3,5-bis(2-pyridinylmethylidene)-4-hydroxypiperidine formation at 1 uM using 1% DMSO measured at 60 mins by LC/MS-MS analysis in presence of NADPH; format: ADME, subcellular; settings: s9, 1 h; procedure, shortened: as §2
[15] = Drug metabolism in human liver S9 fraction assessed as (E)-1-methyl-3-(2-pyridinylmethyl)-5-(2-pyridinylmethylidene)-4-piperidone formation at 1 uM using 1% DMSO measured after 1 hr by LC/MS-MS analysis in absence of NADPH; format: ADME; settings: s9, 1 h; procedure, shortened: as §2
[16] = Drug metabolism in CD1 mouse liver S9 fraction assessed as (E)-1-methyl-3-(2-pyridinylmethyl)-5-(2-pyridinylmethylidene)-4-piperidone formation at 1 uM using 1% DMSO measured at 60 mins by LC/MS-MS analysis in presence of NADPH; format: ADME, subcellular; settings: s9, 1 h; procedure, shortened: as §2
[17] = Metabolic stability in human liver S9 fraction assessed as remaining compound level at 2 uM using 0.2% DMSO measured after 1 hr by LC/MS-MS analysis in absence of NADPH; format: ADME; settings: read-out: Stability; procedure, shortened: as §2
[18] = Drug metabolism in Beagle dog whole blood assessed as (E)-1-methyl-3-(2-pyridinylmethyl)-5-(2-pyridinylmethylidene)-4-piperidone formation at 1 uM after 2 hrs by LC/MS-MS analysis; format: ADME, tissue-based, Canis lupus familiaris
[19] = system: Blood; assay: Drug metabolism in human whole blood assessed as (E)-1-methyl-3-(2-pyridinylmethyl)-5-(2-pyridinylmethylidene)-4-piperidone formation at 1 uM after 2 hrs by LC/MS-MS analysis; format: ADME, tissue-based
[20] = Plasma protein binding in mouse; format: ADME, organism-based; settings: read-out: PPB (converted)
[21] = Drug metabolism in cynomolgus monkey whole blood assessed as (E)-1-methyl-3-(2-pyridinylmethyl)-5-(2-pyridinylmethylidene)-4-piperidone formation at 1 uM after 2 hrs by LC/MS-MS analysis; format: ADME, tissue-based, Macaca fascicularis
[22] = Drug metabolism in Sprague-Dawley rat liver S9 fraction at 1 uM using 1% DMSO measured after 60 mins by LC/MS-MS analysis in presence of NADPH; format: ADME, subcellular; settings: s9, 1 h
[23] = system: TU212; assay: Cytotoxicity against human TU212 cells assessed as cell viability at 5 to 10 uM after 48 hrs by neutral red dye uptake assay; format: functional, cell-based; procedure, shortened: as §1
[24] = Metabolic stability in human liver S9 fraction assessed as remaining compound level at 2 uM using 0.2% DMSO measured after 1 hr by LC/MS-MS analysis in presence of NADPH; format: ADME, subcellular; settings: read-out: Stability; procedure, shortened: as §2
[25] = Drug metabolism in human liver S9 fraction assessed as (E)-1-methyl-3-(2-pyridinylmethyl)-5-(2-pyridinylmethylidene)-4-piperidone formation at 1 uM using 1% DMSO measured at 60 mins by LC/MS-MS analysis in presence of NADPH; format: ADME, subcellular; settings: s9, 1 h; procedure, shortened: as §2
[26] = Half life in CD1 mouse liver S9 fraction at 1 uM using 1% DMSO; format: ADME, subcellular; procedure, shortened: as §2
[27] = Elimination half life in ND4 Swiss Webster mouse at 12.5 to 25 mg/kg, ip; format: ADME, organism-based; set-up: dose 12.5-25 mg/kg, route intraperitoneal; settings: in vivo, read-out: beta t1/2

O=C1/C(=C/c2ccccc2F)CNC/C1=C\c1ccccc1F
half-life [1]: 60 min

CN1C/C(=C\c2ccccn2)C(=O)C(Cc2ccccn2)C1 (configuration not stated)
GI50 [2]: > 10 µM | GI50 [3]: > 5 µM | Drug metabolism [4]: metabolite_detected | Drug metabolism [5]: metabolite_detected | Drug metabolism [6]: metabolite_detected | Drug metabolism [7]: metabolite_detected | Drug metabolism [8]: metabolite_detected | Drug metabolism [9]: metabolite_detected

CN1C/C(=C\c2ccccn2)C(=O)/C(=C/c2ccccn2)C1
half-life at 2 µM [10]: 9 min | half-life at 2 µM [11]: 18 min | half-life [1]: 240 min | Drug metabolism [12]: metabolite_detected | half-life at 1 µM [13]: 8 min | Drug metabolism [14]: metabolite_detected | Drug metabolism [15]: metabolite_detected | Drug metabolism [16]: metabolite_detected | remaining at 1 h, 2 µM [17]: 27.6% | Drug metabolism [18]: metabolite_detected | Drug metabolism [19]: metabolite_detected | fraction unbound [20]: 0.06 | Drug metabolism [21]: metabolite_detected | Drug metabolism [22]: metabolite_detected | Activity [23]: Active | remaining at 1 h, 2 µM [24]: 4.1% | Drug metabolism [25]: metabolite_detected | half-life at 1 µM [26]: 38 min

O=C1/C(=C/c2ccccn2)CNC/C1=C\c1ccccn1
half-life [27]: ≤ 1 min

CN1C/C(=C\c2ccccn2)C(O)/C(=C/c2ccccn2)C1 (configuration not stated)
GI50 [2]: > 10 µM | GI50 [3]: > 10 µM | Drug metabolism [7]: metabolite_detected | Drug metabolism [9]: metabolite_detected
